Columns and labels:
[1] = biological target: T1, Neutrophil elastase (Homo sapiens, UniProt P08246); assay: The compound was tested for inhibition of human neutrophil elastase enzyme with a pre-incubation time of 40 min.
T1 sequence (P08246 whole entry): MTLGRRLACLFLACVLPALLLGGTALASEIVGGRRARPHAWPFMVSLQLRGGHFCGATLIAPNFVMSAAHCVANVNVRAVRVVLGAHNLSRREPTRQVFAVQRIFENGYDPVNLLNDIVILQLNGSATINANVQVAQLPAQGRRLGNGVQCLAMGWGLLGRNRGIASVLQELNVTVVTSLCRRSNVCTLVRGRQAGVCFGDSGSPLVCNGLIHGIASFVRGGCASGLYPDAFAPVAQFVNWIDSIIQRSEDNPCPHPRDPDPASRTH
Summary of the method: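 Compound preincubated with HNE for 40 min, then reaction started with MeO-Succ-Ala-Ala-Pro-Val-p-nitroanilide; p-nitroanilide release monitored spectrophotometrically to give IC50. Errors quoted as standard deviations.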

[2] = biological target: T1, Neutrophil elastase; assay: The compound was tested for inhibition of human neutrophil elastase enzyme with a pre-incubation time of 0 min.
Summary of the method: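 HNE IC50: compound preincubated at 30 °C with substrate MeO-Succ-Ala-Ala-Pro-Val-p-nitroanilide, reaction started by adding HNE (0 min enzyme preincubation); p-nitroanilide release followed spectrophotometrically. Errors as standard deviations.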

[3] = biological target: T2, Prothrombin (Homo sapiens, UniProt P00734); assay: The compound was tested for inhibition of thrombin with a pre-incubation time of 15 min
[4] = biological target: T3, Chymotrypsinogen A (Bos taurus, UniProt P00766); assay: The compound was tested for inhibition of Chymotrypsinogen with a pre-incubation time of 15 min
[5] = biological target: T1, Neutrophil elastase; assay: The compound was tested for inhibition of human neutrophil elastase enzyme with a pre-incubation time of 15 min.
Summary of the method: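 IC50 against HNE determined after a 15-min preincubation of compound with enzyme; substrate MeO-Succ-Ala-Ala-Pro-Val-p-nitroanilide, p-nitroanilide release read spectrophotometrically.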

[6] = biological target: T4, Cathepsin G (Homo sapiens, UniProt P08311); assay: The compound was tested for inhibition of cathepsin G with a pre-incubation time of 15 min
T4 sequence (P08311 whole entry): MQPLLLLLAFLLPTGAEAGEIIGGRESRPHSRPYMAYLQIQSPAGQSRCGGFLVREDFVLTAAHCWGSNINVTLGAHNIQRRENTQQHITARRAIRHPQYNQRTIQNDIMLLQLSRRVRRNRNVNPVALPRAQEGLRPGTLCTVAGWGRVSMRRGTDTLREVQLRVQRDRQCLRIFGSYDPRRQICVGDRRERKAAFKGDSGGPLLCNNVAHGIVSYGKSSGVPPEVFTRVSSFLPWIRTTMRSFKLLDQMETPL

[7] = biological target: T2, Prothrombin; assay: The compound was tested for inhibition of thrombin with a pre-incubation time of 15 min.
[8] = biological target: T3, Chymotrypsinogen A; assay: The compound was tested for inhibition of Chymotrypsinogen with a pre-incubation time of 15 min.
[9] = biological target: T2, Prothrombin; assay: The compound was tested for inhibition of thrombin with a preincubation time of 15 min

SMILES	IC50 [1] [nM]	IC50 [2] [nM]	IC50 [3] [µM]	IC50 [4] [µM]	IC50 [5] [nM]	IC50 [6] [µM]	IC50 [7] [µM]	IC50 [8] [µM]	IC50 [9] [µM]
C=CC[C@@H]1C(=O)O[C@H]2CCN(C(=O)OCc3ccccc3)C21 (stereo partly drawn)	74	12800	44.6	4.86	–	–	–	–	–
C=CC[C@H]1C(=O)O[C@H]2CCN(C(=O)OCC)C21 (stereo partly drawn)	–	–	–	4	69	3.6	> 200	–	–
C=CC[C@H]1C(=O)N(S(=O)(=O)c2cccc3ccccc23)[C@H]2CCN(C(=O)OCc3ccccc3)C12 (stereo partly drawn)	88	> 100000	–	11.5	–	–	> 100	–	–
C=CC[C@H]1C(=O)N(S(C)(=O)=O)[C@H]2CCN(C(=O)OCc3ccccc3)[C@H]12	56	370	–	40.6	–	–	53.2	–	–
C=CC[C@H]1C(=O)N[C@H]2CCN(C(=O)OCc3ccccc3)[C@@H]21	> 500000	> 500000	–	–	–	–	> 100	> 100	–
CCC[C@@H](NC(=O)N1C(=O)C(CC)(CC)[C@@H]1Oc1ccc(C(=O)N2CCN(C)CC2)cc1)c1ccc2c(c1)OCO2	36	23	–	0.98	–	–	–	–	78.8
C=CC[C@H]1C(=O)O[C@H]2CCN(C(=O)OCc3ccccc3)C21 (stereo partly drawn)	47	336	49	15.9	–	–	–	–	–
